Screening results (PubChem BioAssay)
Only a selection was taken, and hits are over-represented in it overall.
Calb FLC – C. albicans growth modulation with fluconazole; C. albicans CaCi-2 (fluconazole-resistant clinical isolate) + fluconazole, Alamar Blue growth, 48 h; growth inhibition, % (test concentration not listed); 0.57% of 300,000 active;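 active means growth inhibition above about 58% in most replicates, limit read from the data, passing the limit was not always enough; inconclusive means exactly half the replicates above a set limit; inactive means most replicates below a set limit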;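 further: all wells also contain fluconazole at 8 µg/ml as a sub-toxic cotreatment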
PolyA inh – inhibitors of polyadenylation in S. cerevisiae; 0.02% of 300,000 active; activity score, % at 12 µM; S. cerevisiae SKY197-pL101 polyadenylation reporter, beta-gal luminescence; efflux-impaired pdr1/pdr3 knockout yeast; score 100 = 6 SD above DMSO;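 active means lowest replicate activity score at least 50, where 100 means six control SD above control mean; inconclusive means lowest score under 50 but half or more replicates reach 50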;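 further: yeast exposed to compound for 9 h at 30 °C; higher score means more reporter readthrough which indicates perturbed polyadenylation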
NALP3 yeast inh – NALP3 inhibition in yeast. Yeast reconstituted NLRP3/ASC/caspase-1, beta-gal luminescence, 24 h. inhibition, % at 10 µM. 0.39% of 330,000 active. AID 2825;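 active means inhibition of 50% or more; inactive means inhibition below 50%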
NALP1 inh – blocks the NALP1 inflammasome reconstituted in yeast; S. cerevisiae NALP1/ASC/caspase-1 growth, X-gal OD620, 72 h; inhibition, % at 10 µM; 0.61% of 280,000 active; AID 2071; in the data active means inhibition mostly above about 24%, no sharp cut-off; inactive means mostly below about 32%
L major viab – Leishmania major promastigote growth inhibition; Leishmania major promastigotes, resazurin fluorescence viability; 9% of 200,000 active; AID 1063; inhibition, % at 10 µM; in the data active means inhibition above about 50%;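 further: promastigotes grown with compound for 44 hours at 28 °C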
T cruzi inh – T. cruzi replication inhibition | T. cruzi beta-gal in NIH3T3, luminescence, 90 h | inhibition, % (test concentration not listed) | 1.4% of 300,000 active | AID 1885;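 active means mean inhibition across valid replicates above about 55%, limit read from the data; inconclusive means mean below that limit but half or more replicates reach it; inactive means mean below it, under half of replicates reach it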;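 further: signal also drops with host cell toxicity which is not excluded here; higher percent means less beta-gal luminescence so fewer parasites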
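System: mouse NIH/3T3 fibroblasts infected with β-gal-expressing T. cruzi Tulahuen C4 / Input: NIH/3T3 cells, 5,000 per well / Buffer or medium: Low-serum DMEM with 2% FBS / Probe or stimulus: 5000 reporter trypomastigotes per well / Schedule: ≥90 h infection period, 3 h prior cell attachment / Measured by: GalScreen luminescence, 60 min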
Large screens that a line does not name were inactive.

Cc1noc(/C=C/c2ccco2)c1S(=O)(=O)N1CCC(C(=O)N2c3ccccc3CC2C)CC1 (configuration not stated)	T cruzi inh 58.3
CCOc1ccccc1NC(=O)C(C)CC (configuration not stated)	none
CCOC(=O)c1ccc(NC(=O)CN2C(=O)CNC2=O)cc1	L major viab 96
S=c1[nH]nc(-c2ccc3ncccc3c2)n1-c1ccc2c(c1)OCCO2	L major viab 91
COc1ccc(N2CCN(CC(O)COc3ccccc3[N+](=O)[O-])CC2)cc1 (configuration not stated)	L major viab 92
Oc1[nH]c2ccccc2c1N=Nc1ccc(C(F)(F)F)cn1	L major viab 55
CN1CCN(C2Cc3ccccc3Sc3cc(C(F)(F)F)ccc32)CC1 (configuration not stated)	none (no result: NALP1 inh, L major viab)
CCCCCN(C(=O)CCC(=O)OCc1ccc(C(C)(C)C)cc1)c1c(N)n(CCCC)c(=O)[nH]c1=O	none (no result: L major viab)
Cc1c(Cl)cccc1NC(=O)COC(=O)Cn1cnc2c1c(=O)n(C)c(=O)n2C	none (no result: Calb FLC, PolyA inh, NALP1 inh, L major viab, T cruzi inh)
CCCCN(CC)CCNC(=O)CCC(=O)Nc1ccc2nc(N3CCN(C)CC3)cc(C)c2c1	NALP1 inh 36.4
Cc1cccc(C(=O)NC(NCc2ccco2)C(Cl)(Cl)Cl)c1 (configuration not stated)	none
COc1ccc(/C=C(/C#N)C(=O)Nc2ccccc2C)cc1C(=O)O	L major viab 59
COc1cccc(/C=C/C(=O)N2CCN(S(=O)(=O)c3ccccc3)CC2)c1OC	none (no result: NALP1 inh, L major viab)
S=c1[nH]nc(-c2ccccn2)n1/N=C/c1cccc2ccccc12	L major viab 50.0
CCOC(=O)C1(Cc2cccc(F)c2)CCN(CC2CC2)CC1	none
Cc1cccc(N2C(=N)SCC2=O)c1C	L major viab 54
CN1CCN(CCC(=O)N/N=C/c2ccccc2F)CC1	none (no result: NALP1 inh, L major viab)
CCN=c1scc(-c2cccs2)n1/N=C/c1cc(OC)ccc1O	L major viab 75 (no result: Calb FLC, PolyA inh, NALP3 yeast inh, NALP1 inh, T cruzi inh)
CNC(=S)N(CCc1ccc(OC)c(OC)c1)Cc1cc2c(C)cc(C)cc2[nH]c1=O	L major viab 69
O=S(=O)(NCC(c1ccco1)N1CCN(c2ccc(F)cc2)CC1)c1ccc2c(c1)OCCO2 (configuration not stated)	Calb FLC 114
COc1ccc(C=O)cc1OS(=O)(=O)c1ccccc1[N+](=O)[O-]	L major viab 90
Cc1ccc(NC(=O)c2ccc([N+](=O)[O-])o2)c(C)c1	L major viab 94
CC1CCCCN1CC(=O)c1c(N)n(Cc2ccccc2)c(=O)n(C)c1=O (configuration not stated)	none (no result: PolyA inh, T cruzi inh)
CCOC(=O)c1sc2nc(CSc3ccccc3)nc(NCCN(C)C)c2c1C	L major viab 93
CCOP(=O)(OCC)/C(=C/N1CCCCC1)NC(=O)c1ccccc1	NALP1 inh 34
CC1CCCCN1C(=O)C(=O)c1cn(CC(=O)N2CCCC2)c2ccccc12 (configuration not stated)	none (no result: L major viab)
COc1ccc(CCN2CCC(Nc3nc4ccccc4n3Cc3ccc(F)cc3)CC2)cc1	L major viab 100.4 (no result: Calb FLC)
CN1c2ccc(Cl)cc2C(=O)NC1C1CC=CCC1 (configuration not stated)	none (no result: L major viab)
Oc1ccc(/C=N/Nc2ccnc3cc(Cl)ccc23)cc1O	Calb FLC 100 (no result: NALP1 inh, L major viab)
Cc1c(Cc2ccccc2)c(=O)oc2c(O)c(O)ccc12	Calb FLC 108
O=C(CSc1nnnn1-c1ccccc1)Nc1ccc(N2CCOCC2)c(Cl)c1	none
COc1cc(-c2nc3ccccn3c2/N=C/c2ccccc2)ccc1O	none
CC(=O)O[C@H]1C(=O)[C@@]2(C)[C@H]([C@H](OC(=O)c3ccccc3)[C@]3(O)C[C@H](OC(=O)[C@H](O)[C@@H](NC(=O)c4ccccc4)c4ccccc4)C(C)=C1C3(C)C)[C@]1(OC(C)=O)CO[C@@H]1C[C@@H]2O	none (no result: Calb FLC, PolyA inh, NALP1 inh, L major viab, T cruzi inh)
C=CCc1cc(Cl)ccc1OCCN1CC(C)OC(C)C1 (configuration not stated)	L major viab 83
COc1ccc(Cl)cc1NC(=O)C1CC(c2ccccc2O)=NO1 (configuration not stated)	none (no result: L major viab)
Cc1cc(NC2CCCCC2)nc2ccccc12	L major viab 84
CC(C)Sc1nc2ncnc(N)c2[nH]1	none
CCOC(=O)N1CCN(C(=O)CN(C)S(=O)(=O)c2ccc(Cl)cc2)CC1	none (no result: L major viab)
Nc1nc(-c2ccc(Cl)cc2)c(N=Nc2ccc(S(=O)(=O)N3CCOCC3)cc2)s1	L major viab 74, T cruzi inh 59
Cc1ccc(C)c(S(=O)(=O)Nc2cc(SCC(=O)O)c(O)c3ccccc23)c1	L major viab 100 (no result: Calb FLC, PolyA inh, NALP3 yeast inh, T cruzi inh)
CNCCCOc1cccc(OC(C)C)c1	none
C/C(=N\NC(=S)NC(C)C)c1ccccc1OC(F)F	none
CCc1cc(=O)oc2c(C)c(OCC(=O)N3CCC(C(=O)O)CC3)ccc12	none (no result: L major viab)
CCn1nc(C(=O)OC(C(=O)c2c[nH]c3ccccc23)c2ccccc2)c2ccccc2c1=O (configuration not stated)	L major viab 100
CCS(=O)(=O)c1ccc(OC)c(N=Nc2ccc(O)c3ncccc23)c1	L major viab 100
COCCCNc1nc2c(c(=O)n(Cc3ccc(Cl)cc3)c(=O)n2C)n1C	none (no result: L major viab)
O=C1N[C@@H](Cc2cn(S(=O)(=O)c3ccc(F)cc3)c3ccccc23)C(=O)N[C@H]1Cc1ccccc1	none (no result: NALP1 inh, L major viab)
Cc1csc(NC(=O)c2cc3c(s2)CCCC3)n1	L major viab 96.1
COc1cc(NC(=O)c2cc(C)no2)cc(OC)c1OC	none (no result: L major viab)
CCOC(=O)c1c(NC(=O)CN2CCN(C(=O)c3ccco3)CC2)sc2c1CCCC2	Calb FLC 103, L major viab 52
Cn1c(=N)n(CC(=O)c2ccc(Br)s2)c2ccccc21	L major viab 83.8
CN1CCN(CCCN(Cc2cccs2)C(=S)Nc2ccc(Cl)cc2)CC1	none
Cc1c(NC(=O)C(C)OC(=O)c2c3c(nc4ccccc24)CCC3)c(=O)n(-c2ccccc2)n1C (configuration not stated)	none
Nc1ccc(N2CCCCC2)cc1N1CCCCC1	L major viab 100, T cruzi inh 62
Cc1cc(=O)[nH]c(N/N=C/c2ccccc2C(F)(F)F)n1	none
CCC(NC(=O)NNC(N)=S)(C(F)(F)F)C(F)(F)F	none (no result: L major viab)
